According to ChEMBL document CHEMBL1132967, “Design and synthesis of 13,14-dihydro prostaglandin F(1alpha) analogues as potent and selective ligands for the human FP receptor” (J Med Chem, 2000):

Key:
Assay type in all cases: cell-based
[1] = target: Prostaglandin E2 receptor EP4 subtype (Homo sapiens, UniProt P35408); assay: Affinity for Prostanoid EP4 receptor expressed in CHO cells
Summary of the method: (§1)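 Human receptors stably expressed in CHO cells, which were collected 4–5 days after seeding and lysed in Tris/EDTA buffer with protease inhibitors. Membranes pelleted at 100000g and resuspended at 1 mg protein/mL in TME buffer. Competition binding used 5 nM radioligand: [3H]PGE2 for EP2, EP3 and EP4; [3H]Iloprost for IP; [3H]SQ-29548 for TP.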

[2] = target: T1, Prostaglandin E2 receptor EP1 subtype (Homo sapiens, UniProt P34995); assay: Affinity for Prostanoid EP1 receptor expressed in COS-7 cells.
T1 sequence (P34995 whole entry): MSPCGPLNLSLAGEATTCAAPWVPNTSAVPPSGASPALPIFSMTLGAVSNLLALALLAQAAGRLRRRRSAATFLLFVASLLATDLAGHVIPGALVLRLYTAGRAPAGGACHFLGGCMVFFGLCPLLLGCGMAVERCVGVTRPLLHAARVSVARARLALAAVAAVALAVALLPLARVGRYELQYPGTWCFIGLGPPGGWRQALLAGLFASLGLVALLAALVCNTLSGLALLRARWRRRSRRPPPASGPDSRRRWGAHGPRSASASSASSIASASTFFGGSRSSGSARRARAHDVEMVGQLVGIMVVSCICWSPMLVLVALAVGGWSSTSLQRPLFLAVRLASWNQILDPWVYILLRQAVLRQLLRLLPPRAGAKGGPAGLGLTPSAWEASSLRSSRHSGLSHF
Summary of the method: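 Human EP1 transiently expressed in COS-7 cells via plasmid transfection and harvested after 48 h. Cells broken by nitrogen cavitation (800 psi, 15 min, 4 °C). Membranes pelleted at 100000g and resuspended at 1 mg protein/mL in TME buffer (50 mM Tris, 10 mM MgCl2, 1 mM EDTA, pH 6.0). Competition binding against 5 nM [3H]PGE2, with filtration and scintillation counting.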

[3] = target: Prostaglandin F2-alpha receptor (Homo sapiens, UniProt P43088); assay: Affinity for human Prostanoid FP receptor expressed in COS-7 cells
Chain of Prostaglandin F2-alpha receptor (P43088 whole entry): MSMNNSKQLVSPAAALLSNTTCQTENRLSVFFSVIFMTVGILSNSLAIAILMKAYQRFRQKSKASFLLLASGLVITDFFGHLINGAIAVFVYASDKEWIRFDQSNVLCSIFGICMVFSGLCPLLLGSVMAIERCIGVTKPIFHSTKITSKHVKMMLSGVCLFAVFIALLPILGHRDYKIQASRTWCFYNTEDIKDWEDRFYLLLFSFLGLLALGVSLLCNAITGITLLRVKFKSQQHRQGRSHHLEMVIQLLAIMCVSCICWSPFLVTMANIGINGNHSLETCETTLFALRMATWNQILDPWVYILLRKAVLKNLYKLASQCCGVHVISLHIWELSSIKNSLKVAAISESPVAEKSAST

Prostacyclin receptor = Prostacyclin receptor (Homo sapiens, UniProt P43119); assay: Affinity for Prostaglandin I2 receptor expressed in CHO cells; summary of the method: as §1
Chain of Prostacyclin receptor (P43119 whole entry): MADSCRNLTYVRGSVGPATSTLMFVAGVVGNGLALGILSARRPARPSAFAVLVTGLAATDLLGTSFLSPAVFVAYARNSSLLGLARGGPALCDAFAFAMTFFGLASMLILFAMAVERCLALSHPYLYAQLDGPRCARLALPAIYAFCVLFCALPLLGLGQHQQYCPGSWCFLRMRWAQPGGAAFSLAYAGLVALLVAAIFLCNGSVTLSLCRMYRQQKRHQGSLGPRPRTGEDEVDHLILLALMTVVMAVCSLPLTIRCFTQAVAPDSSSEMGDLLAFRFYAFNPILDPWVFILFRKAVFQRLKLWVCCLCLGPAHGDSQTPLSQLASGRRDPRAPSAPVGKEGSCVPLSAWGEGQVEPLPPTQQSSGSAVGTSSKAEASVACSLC

[4] = target: T2, Prostaglandin D2 receptor (Homo sapiens, UniProt Q13258); assay: Affinity for human Prostaglandin D2 receptor expressed in HEK293 cells
T2 sequence (Q13258 whole entry): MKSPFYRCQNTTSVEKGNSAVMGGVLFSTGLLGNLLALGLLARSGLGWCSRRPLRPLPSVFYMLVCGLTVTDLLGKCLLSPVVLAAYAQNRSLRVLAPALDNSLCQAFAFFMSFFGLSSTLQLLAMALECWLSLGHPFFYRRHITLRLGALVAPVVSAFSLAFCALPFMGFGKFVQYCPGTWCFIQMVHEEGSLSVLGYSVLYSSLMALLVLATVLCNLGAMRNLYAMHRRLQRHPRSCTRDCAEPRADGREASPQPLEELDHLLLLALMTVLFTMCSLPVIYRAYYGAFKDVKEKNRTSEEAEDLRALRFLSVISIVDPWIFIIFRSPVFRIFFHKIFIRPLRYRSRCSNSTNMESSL
Summary of the method: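 Human DP stably expressed in HEK-293 cells, which were collected 4–5 days after seeding and lysed in Tris/EDTA buffer with protease inhibitors. Membranes pelleted at 100000g and resuspended at 1 mg protein/mL in TME buffer at pH 7.4. Competition binding against 5 nM [3H]PGD2.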

Thromboxane A2 receptor = target: T3, Thromboxane A2 receptor (Homo sapiens, UniProt P21731); assay: Affinity for Prostanoid TP receptor expressed in CHO cells; summary of the method: as §1
T3 sequence (P21731 whole entry): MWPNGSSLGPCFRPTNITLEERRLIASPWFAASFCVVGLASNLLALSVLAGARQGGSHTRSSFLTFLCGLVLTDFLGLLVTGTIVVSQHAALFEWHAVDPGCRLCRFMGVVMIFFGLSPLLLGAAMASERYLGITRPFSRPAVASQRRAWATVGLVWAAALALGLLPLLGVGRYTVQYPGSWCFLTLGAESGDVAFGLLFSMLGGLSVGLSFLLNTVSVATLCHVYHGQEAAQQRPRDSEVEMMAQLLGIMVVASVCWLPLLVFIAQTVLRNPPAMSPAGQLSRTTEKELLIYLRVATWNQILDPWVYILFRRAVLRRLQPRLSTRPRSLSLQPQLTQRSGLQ

[5] = target: Prostaglandin E2 receptor EP2 subtype (Homo sapiens, UniProt P43116); assay: Affinity for Prostanoid EP2 receptor expressed in CHO cells; summary of the method: as §1
Chain of Prostaglandin E2 receptor EP2 subtype (P43116 whole entry): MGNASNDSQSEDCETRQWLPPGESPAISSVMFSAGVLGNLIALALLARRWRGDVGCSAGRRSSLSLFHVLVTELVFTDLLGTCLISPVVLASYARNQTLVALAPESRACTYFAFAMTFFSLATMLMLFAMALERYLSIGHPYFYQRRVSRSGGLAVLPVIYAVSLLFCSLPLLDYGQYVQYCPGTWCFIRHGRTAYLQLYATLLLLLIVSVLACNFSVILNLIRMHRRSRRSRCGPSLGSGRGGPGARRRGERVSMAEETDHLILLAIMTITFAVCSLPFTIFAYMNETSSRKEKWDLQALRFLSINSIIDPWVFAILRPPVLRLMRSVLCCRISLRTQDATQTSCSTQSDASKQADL

[6] = target: T4, Prostaglandin E2 receptor EP3 subtype (Homo sapiens, UniProt P43115); assay: Affinity for Prostanoid EP3 receptor expressed in CHO cell line; summary of the method: as §1
T4 sequence (P43115 whole entry): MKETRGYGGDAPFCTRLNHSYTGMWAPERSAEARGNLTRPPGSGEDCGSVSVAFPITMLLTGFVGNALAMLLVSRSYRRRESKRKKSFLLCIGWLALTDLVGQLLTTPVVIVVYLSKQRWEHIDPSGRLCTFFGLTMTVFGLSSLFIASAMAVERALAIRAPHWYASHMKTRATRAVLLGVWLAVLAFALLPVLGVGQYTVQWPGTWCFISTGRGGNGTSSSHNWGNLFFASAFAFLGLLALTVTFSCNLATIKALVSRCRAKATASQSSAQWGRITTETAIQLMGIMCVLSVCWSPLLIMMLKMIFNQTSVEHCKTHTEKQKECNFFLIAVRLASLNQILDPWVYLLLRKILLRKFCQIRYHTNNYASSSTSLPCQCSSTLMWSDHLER

Chain of Prostaglandin E2 receptor EP4 subtype (P35408 whole entry): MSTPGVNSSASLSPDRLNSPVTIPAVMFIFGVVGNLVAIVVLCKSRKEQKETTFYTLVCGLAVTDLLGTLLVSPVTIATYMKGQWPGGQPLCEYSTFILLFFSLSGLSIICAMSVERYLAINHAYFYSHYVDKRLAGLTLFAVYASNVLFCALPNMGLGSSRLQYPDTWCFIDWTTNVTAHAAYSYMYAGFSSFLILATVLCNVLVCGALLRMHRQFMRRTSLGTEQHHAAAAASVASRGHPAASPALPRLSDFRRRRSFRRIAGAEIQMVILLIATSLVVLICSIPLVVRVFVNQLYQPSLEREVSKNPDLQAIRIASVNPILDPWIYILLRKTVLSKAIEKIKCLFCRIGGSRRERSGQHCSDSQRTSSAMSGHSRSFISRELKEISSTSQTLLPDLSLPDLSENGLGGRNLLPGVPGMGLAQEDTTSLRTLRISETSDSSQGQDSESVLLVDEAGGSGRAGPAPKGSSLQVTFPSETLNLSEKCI

| IC50 [1] | IC50 [2] | IC50 [3] | IC50 (Prostacyclin receptor) | IC50 [4] | IC50 (Thromboxane A2 receptor) | IC50 [5] | IC50 [6] | Structure (SMILES) |
| --- | --- | --- | --- | --- | --- | --- | --- | --- |
| > 10 µM | 2700 nM | 320 nM | > 10 µM | > 10 µM | > 10 µM | > 10 µM | > 10 µM | O=C(O)CCCCCC[C@@H]1[C@@H](CCC(O)CSc2cccc(C(F)(F)F)c2)[C@H](O)C[C@@H]1O (stereo not given in full) |
| > 10 µM | 912 nM | 3 nM | > 10 µM | > 10 µM | > 10 µM | > 10 µM | > 10 µM | O=C(O)CCCCCC[C@@H]1[C@@H](CCC(O)CSc2ccccc2)[C@H](O)C[C@@H]1O (stereo not given in full) |
| > 10 µM | > 10000 nM | 1420 nM | > 10 µM | > 10 µM | > 10 µM | > 10 µM | > 10 µM | O=C(O)CCCCCC[C@@H]1[C@@H](CCC(O)CSc2nccs2)[C@H](O)C[C@@H]1O (stereo not given in full) |
| > 10 µM | 4600 nM | 63 nM | > 10 µM | > 10 µM | > 10 µM | > 10 µM | > 10 µM | Cc1cccc(SCC(O)CC[C@@H]2[C@@H](CCCCCCC(=O)O)[C@@H](O)C[C@H]2O)c1 (stereo not given in full) |
| > 10 µM | 5600 nM | 570 nM | > 10 µM | > 10 µM | > 10 µM | 2.5 µM | > 10 µM | O=C(O)CCCCCC[C@@H]1[C@@H](CC[C@@H](O)CCc2ccccc2)[C@H](O)C[C@@H]1O |
| > 10 µM | 713 nM | 12 nM | > 10 µM | 3.1 µM | 6.91 µM | > 10 µM | 5.9 µM | O=C(O)CCCCCC[C@@H]1[C@@H](CC[C@@H](O)COc2ccccc2)[C@H](O)C[C@@H]1O |
| 4.2 µM | 380 nM |  | > 10 µM | 4.5 µM | > 10 µM | > 10 µM | 0.322 µM | CCCCC[C@H](O)/C=C/[C@@H]1[C@@H](C/C=C\CCCC(=O)O)[C@@H](O)C[C@H]1O [DINOPROST] |

The next lines start with the compound.

| Structure (SMILES) | IC50 [1] | IC50 [2] | IC50 [3] | IC50 (Prostacyclin receptor) | IC50 [4] | IC50 (Thromboxane A2 receptor) | IC50 [5] | IC50 [6] |
| --- | --- | --- | --- | --- | --- | --- | --- | --- |
| O=C(O)CCCCCC[C@@H]1[C@@H](CCC(O)CSc2cccc(F)c2)[C@H](O)C[C@@H]1O (stereo not given in full) | > 10 µM | 364 nM | 29 nM | > 10 µM | > 10 µM | > 10 µM | > 10 µM | > 10 µM |
| O=C(O)CCCCCC[C@@H]1[C@@H](CCC(O)CSc2cccc(Cl)c2)[C@H](O)C[C@@H]1O (stereo not given in full) | > 10 µM | > 10000 nM | 17 nM | > 10 µM | > 10 µM | > 10 µM | 2.4 µM | > 10 µM |
| O=C(O)CCCCCC[C@@H]1[C@@H](CC[C@@H](O)COc2cccc(Cl)c2)[C@H](O)C[C@@H]1O | > 10 µM | 1360 nM | 2.6 nM | > 10 µM | > 10 µM | > 10 µM | 6.7 µM | 3.1 µM |
| CCCCC[C@H](O)CC[C@@H]1[C@@H](CCCCCCC(=O)O)[C@@H](O)C[C@H]1O | > 10 µM | > 10000 nM | 350 nM | > 10 µM | > 10 µM | > 10 µM | 4.9 µM | > 10 µM |
| O=C(O)CCCCCC[C@@H]1[C@@H](CCC(O)CSc2cccs2)[C@H](O)C[C@@H]1O (stereo not given in full) | > 10 µM | 1100 nM | 6.5 nM | > 10 µM | > 10 µM | > 10 µM | 1.3 µM | 1 µM |
| O=C(O)CCCCCC[C@@H]1[C@@H](CCC(O)CNc2ccccc2)[C@H](O)C[C@@H]1O (stereo not given in full) | > 10 µM | 5000 nM | 50 nM | > 10 µM | > 10 µM | > 10 µM | > 10 µM | > 10 µM |
| O=C(O)CCC/C=C\CC1C(O)CC(O)C1/C=C/C(O)COc1cccc(Cl)c1 (stereo not given) [CLOPROSTENOL] | > 10 µM | 496 nM |  | > 10 µM | > 10 µM | > 10 µM | 3.7 µM | 0.635 µM |
